Screening data (PubChem)
TAAR1 agonist: agonists of human TAAR1 | 360,000 tested, 0.99% active | CHO RD-HGA16 TAAR1, Fluo-8 calcium fluorescence; vehicle wells 0%, saturating PEA agonist 100% | activation, % at 3 µM | Q96RJ0;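 active means activation above the mean activation of all test compounds in the run plus 3 SD, cut at about 38% in these data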
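System: CHO RD-HGA16 cells carrying human TAAR1 plus Gα16; Incubation: 17-24 h seeding, 75 min 37 °C dye, 30 min RT; Measured by: Fluo-8 fluorescence, 5 s baseline then 140 s kinetic read; Control set: DMSO and PEA EC100; Replication: single well for each compound.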
OXTR agonist: human OXTR agonism; activation, % at 3 µM; 320,000 tested, 0.32% active; AID 2435; CHO-OTR cells, Fluo-8 calcium fluorescence; normalized: DMSO 0%, oxytocin 100%;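 active means activation above the mean of all tested compounds plus 3 SD, cutoff set per screening run, cut at about 20% in these data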;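 further: peak over basal fluorescence ratio from a 100 s FLIPR kinetic read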
Target sequence (P30559 whole entry, looked up): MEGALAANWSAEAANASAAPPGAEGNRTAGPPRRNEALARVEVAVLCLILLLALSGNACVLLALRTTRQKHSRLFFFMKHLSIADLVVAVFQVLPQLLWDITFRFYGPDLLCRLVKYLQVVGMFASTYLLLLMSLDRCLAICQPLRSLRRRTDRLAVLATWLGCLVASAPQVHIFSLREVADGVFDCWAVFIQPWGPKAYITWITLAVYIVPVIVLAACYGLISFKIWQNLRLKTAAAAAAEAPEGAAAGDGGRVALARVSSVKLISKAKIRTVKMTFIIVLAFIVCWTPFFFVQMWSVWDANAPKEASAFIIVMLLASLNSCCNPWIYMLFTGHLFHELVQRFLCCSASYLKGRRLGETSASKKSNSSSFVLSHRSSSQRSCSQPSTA
V1aR counter: V1a receptor agonism, counter-screen for OXTR agonists. CHO-V1R cells, Fluo-8 calcium fluorescence, agonist mode; 0% DMSO, 100% 3 nM vasopressin. activation, % at 3 µM. P37288. AID 2797. 320,000 tested, 0.25% active;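 active means activation above the mean activation of all tested compounds plus 3 SD, per screening run, cut at about 20% in these data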;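 further: signal is peak over basal fluorescence ratio across a 100 second FLIPR read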
OXTR potentiate: potentiates the human oxytocin receptor response; 320,000 tested, 0.061% active; P30559; CHO-OTR cells, Fluo-8 calcium fluorescence, potentiator mode; 0% = oxytocin EC15, 100% = EC100; activation, % at 3 µM; AID 2445;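 active means activation above that plate's cutoff, the mean activation of tested compounds plus 3 SD, cut at about 6.6% in these data, passing the limit was not always enough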;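 further: 100% uses oxytocin at 75 nM as the full agonist control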
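Replication – single well per compound, singlicate · Assay system – CHO cell line stably expressing human OTR · Timing – 6 min pre-incubation, 100 s read · Measure – normalized max/min fluorescence ratio, % activation · Doses – 3.0 µM, one dose · Detection – Fluo-8 calcium dye fluorescence · Probe or stimulus – oxytocin near EC15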
TAAR1 antagonist: human TAAR1 antagonism. Q96RJ0. CHO RD-HGA16 TAAR1, Fluo-8 calcium fluorescence, antagonist. inhibition, % at 3 µM. 360,000 tested, 1.5% active. AID 624466;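 active means inhibition above a per-plate cutoff, the mean inhibition of test compounds on that plate plus 3 SD, cut at about 49% in these data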;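 further: 0% = DMSO plus EC80 beta-PEA response and 100% = DMSO alone without agonist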
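Assay system: CHO-derived RD-HGA16 cells stably expressing human TAAR1 plus Gα16. Timing: 140 s kinetic read after compound, 140 s after agonist. Technique: kinetic Fluo-8 calcium fluorescence measurement. Measure: % inhibition of agonist calcium response.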
TAAR1 nonsel count: nonselective antagonist in TAAR1 antagonist counter-screen. shares compounds with TAAR1 antagonist. counterscreen cell line, calcium fluorescence, antagonist mode. inhibition, % at 3 µM. 2,400 tested, 77% active. AID 651780; in the data active means inhibition above about 22%;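 further: CHO-Ga16 host cells stimulated with ATP at an EC80 level; 0% = agonist EC80 plus vehicle and 100% = vehicle without agonist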
TAAR1 ant conf: human TAAR1 antagonism, confirmed | shares compounds with TAAR1 antagonist | 2,400 tested, 40% active | TAAR1-expressing cells, fluorescence antagonist read-out | inhibition, % at 3 µM | AID 651785; in the data active means inhibition above about 49%;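 further: CHO-Ga16 host cells challenged with agonist PEA near its EC80; 0% = agonist at EC80 plus vehicle and 100% = vehicle with no agonist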
Ga16 nonsel ag: counter-screen for TAAR1 antagonists: nonselective Ga16 agonists. AID 651953. shares compounds with TAAR1 antagonist. activation, % at 3 µM. Ga16-expressing cells, calcium fluorescence, agonist counterscreen. 2,400 tested, 18% active; in the data active means activation above about 12%;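 further: 0% = vehicle wells and 100% = saturating stimulus response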
TAAR1 ag count: counter-screen for human TAAR1 antagonists: TAAR1 agonists. shares compounds with TAAR1 antagonist. hTAAR1 cell line, fluorescence activation, agonist mode. activation, % at 3 µM. 2,400 tested, 2% active. AID 651955; in the data active means activation above about 37%;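 further: CHO cells stably expressing TAAR1 with calcium dye readout; 0% = DMSO vehicle and 100% = full agonist response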
* = called active by the depositor. Only some compounds are listed: those with a hit (about 2.3% of all), similar ones and a draw of the others.

How did COc1ccc(/C=N/NC(=O)c2ccn[nH]2)cc1COc1ccc([N+](=O)[O-])c(C)c1 do in these assays?
TAAR1 agonist: 9; OXTR agonist: -1; V1aR counter: -1; OXTR potentiate: -6; TAAR1 antagonist: 40

Results for COC(=O)c1ccc(NC(=O)CN2C(=O)NC3(CCC(C)CC3)C2=O)cc1 (centres undefined) ?
TAAR1 agonist: -1; OXTR agonist: 0; V1aR counter: 0; OXTR potentiate: 7; TAAR1 antagonist: -24

What do the screens show for `COc1ccc(N(C)S(=O)(=O)c2cccc(C(=O)Nc3ccc4c(c3)OCCO4)c2)cc1`?
TAAR1 agonist: 4; OXTR agonist: -2; V1aR counter: -1; OXTR potentiate: -2; TAAR1 antagonist: 36

Results for CN(C)c1ccc(C(C(=O)NCC2CCCO2)N(Cc2ccccc2)C(=O)c2snc(C(N)=O)c2N)cc1 (centres undefined) ?
TAAR1 agonist: 22; OXTR agonist: 3; V1aR counter: 3; OXTR potentiate: -20; TAAR1 antagonist: 65*; TAAR1 nonsel count: 33*; TAAR1 ant conf: 57*; Ga16 nonsel ag: 13*; TAAR1 ag count: 16

What do the screens show for `Fc1ccc(NC(=S)N2CCOCC2)c(F)c1`?
TAAR1 agonist: 0; OXTR agonist: 0; V1aR counter: 1; OXTR potentiate: 3; TAAR1 antagonist: 2

How did NC(=O)c1ccsc1NC(=O)COC(=O)/C=C/c1ccccc1[N+](=O)[O-] do in these assays?
TAAR1 agonist: 21; OXTR agonist: 10; V1aR counter: 6; OXTR potentiate: -10; TAAR1 antagonist: 78*; TAAR1 nonsel count: 38*; TAAR1 ant conf: 60*; Ga16 nonsel ag: 14*; TAAR1 ag count: 22

Results for CC(C)CNC(=O)C(=O)NCC1OCCCN1S(=O)(=O)c1ccc2c(c1)OCCO2 (centres undefined) ?
TAAR1 agonist: 1; OXTR agonist: 0; V1aR counter: 0; OXTR potentiate: 2; TAAR1 antagonist: -3

What do the screens show for `COc1ccc(/C=N/Nc2ccc([N+](=O)[O-])cc2)cc1Cn1cc([N+](=O)[O-])cn1`?
TAAR1 agonist: 10; OXTR agonist: 0; V1aR counter: 0; OXTR potentiate: -13; TAAR1 antagonist: 55*; TAAR1 nonsel count: 26*; TAAR1 ant conf: 28; Ga16 nonsel ag: 6; TAAR1 ag count: 4

How did Fc1cccc(-c2cc3nc4c(c(N5CCOCC5)n3n2)CCCC4)c1 do in these assays?
TAAR1 agonist: 7; OXTR agonist: -2; V1aR counter: -1; OXTR potentiate: -7; TAAR1 antagonist: 49*; TAAR1 nonsel count: 18; TAAR1 ant conf: 26; Ga16 nonsel ag: 5; TAAR1 ag count: 11

Results for C[C@@H](NC(=O)c1nc[nH]c1C(=O)N[C@@H](CCCCNC(=O)OC(C)(C)C)C(=O)OC(C)(C)C)c1ccccc1 ?
TAAR1 agonist: 15; OXTR agonist: -1; V1aR counter: 0; OXTR potentiate: -3; TAAR1 antagonist: 50*; TAAR1 nonsel count: 20; TAAR1 ant conf: 37; Ga16 nonsel ag: 4; TAAR1 ag count: 15

What do the screens show for `COC(=O)c1cccc(Nc2nc(-c3cccnc3)nc3ccccc23)c1`?
TAAR1 agonist: 17; OXTR agonist: -2; V1aR counter: -2; OXTR potentiate: -6; TAAR1 antagonist: 67*; TAAR1 nonsel count: 27*; TAAR1 ant conf: 39; Ga16 nonsel ag: 5; TAAR1 ag count: 5

Results for COCCn1c(Cc2ccccc2)nnc1SCC(=O)NC1CC1 ?
TAAR1 agonist: -1; OXTR agonist: 0; V1aR counter: 1; OXTR potentiate: -14; TAAR1 antagonist: -13

How did COC(=O)C1=C(C)N(Cc2ccc(Cl)cc2)C(=S)NC1c1ccc(OC)cc1 (centres undefined) do in these assays?
TAAR1 agonist: 2; TAAR1 antagonist: 8
